Measurements pooled from the literature.
Protocols differ between the studies behind these lines.
Organism: Candida albicans
Effect on: microbial growth

O=C(CCCCCCCC[P+](c1ccccc1)(c1ccccc1)c1ccccc1)Nc1ccc(O)c(O)c1.[Br-]  MIC (broth dilution; ATCC90028; 24 h): > 32 µg/mL
C=C1C(=O)O[C@@H](CCCCCCCCCCCCC)[C@@H]1C(=O)O  MIC (SC5314): 64 µg/mL
CC1=NN(CNC(=O)c2ccccc2)C(=O)C1=NNn1c(-c2ccccc2)nc2ccccc2c1=O  MIC (broth dilution): 104 µM
COc1cc(-c2ccccc2)cc(C(C)C#Cc2c(C)nc(N)nc2N)c1 (racemic)  MIC (resazurin): 250 µM
CC1=NN(CNc2ccccc2[N+](=O)[O-])C(=O)C1=NNn1c(-c2ccccc2)nc2ccccc2c1=O  MIC (broth dilution): 50.4 µM
O=C(CCCCCC[P+](c1ccccc1)(c1ccccc1)c1ccccc1)Nc1ccc(O)c(O)c1.[Br-]  MIC (broth dilution; ATCC90028; 24 h): 32 µg/mL
O=C1NN=C(N=Cc2ccccc2O)C1=NNn1c(-c2ccccc2)nc2ccccc2c1=O  MIC (broth dilution): 111 µM
O=C(CCCCCC[P+](c1ccccc1)(c1ccccc1)c1ccccc1)Nc1cc(O)c(O)c(O)c1.[Br-]  MIC (broth dilution; ATCC90028; 24 h): > 32 µg/mL
CC1=NN(CNC(=O)c2ccccn2)C(=O)C1=NNn1c(-c2ccccc2)nc2ccccc2c1=O  MIC (broth dilution): 104 µM
CCOC(=O)c1nc2ccccc2c(=O)n1Cc1cn(-c2ccc(C)cc2)nn1  MIC (broth dilution; ATCC90028): 250 µg/mL
OC(Cn1cncn1)(Cn1cncn1)c1ccc(F)cc1F  MIC (broth dilution; ATCC90028; 24 h): 0.125 µg/mL
CC[C@@H]([C@H](C)O)n1ncn(-c2ccc(N3CCN(c4ccc(OC[C@@H]5CO[C@@](Cn6cncn6)(c6ccc(F)cc6F)C5)cc4)CC3)cc2)c1=O  MIC (ATCC10231; 72 h): < 0.3 µM
O=C1NN=C(N=Cc2ccc(O)cc2O)C1=NNn1c(-c2ccccc2)nc2ccccc2c1=O  MIC (broth dilution): 53.5 µM
OC(Cn1cncn1)(Cn1cncn1)c1ccc(F)cc1F  MIC (SC5314): 2 µg/mL
N=C(N)N1CC=C(c2coc(C(=O)Nc3ccc(C4=CCN(C(=N)N)CC4)c(F)c3)c2)CC1  MIC (broth dilution; 48 h; clinical isolate): 0.78 µg/mL
